The structures appear in SMILES notation. Some results are limits rather than exact numbers.

One assay concerns the target T1, Neprilysin (Rattus norvegicus, UniProt P07861).
T1 sequence (P07861 whole entry): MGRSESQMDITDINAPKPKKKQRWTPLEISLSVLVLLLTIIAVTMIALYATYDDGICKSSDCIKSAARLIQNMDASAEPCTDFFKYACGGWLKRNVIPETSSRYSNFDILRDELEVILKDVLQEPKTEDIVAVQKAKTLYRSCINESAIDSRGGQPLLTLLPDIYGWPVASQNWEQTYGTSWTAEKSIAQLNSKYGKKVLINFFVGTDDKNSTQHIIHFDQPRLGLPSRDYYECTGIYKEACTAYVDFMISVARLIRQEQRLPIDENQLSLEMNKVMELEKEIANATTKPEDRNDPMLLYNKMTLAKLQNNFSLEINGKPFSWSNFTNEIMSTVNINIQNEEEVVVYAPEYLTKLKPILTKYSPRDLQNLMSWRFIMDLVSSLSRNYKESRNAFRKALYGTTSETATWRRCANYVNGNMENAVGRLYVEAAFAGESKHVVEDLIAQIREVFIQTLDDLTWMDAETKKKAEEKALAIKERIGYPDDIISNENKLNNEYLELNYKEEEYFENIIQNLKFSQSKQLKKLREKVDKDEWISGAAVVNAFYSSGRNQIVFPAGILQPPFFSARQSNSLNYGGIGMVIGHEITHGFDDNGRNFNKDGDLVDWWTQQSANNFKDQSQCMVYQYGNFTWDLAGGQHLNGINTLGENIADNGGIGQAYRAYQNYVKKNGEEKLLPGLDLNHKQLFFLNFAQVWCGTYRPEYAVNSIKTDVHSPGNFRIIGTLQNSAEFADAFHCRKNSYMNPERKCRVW
Briefly: The compound was tested for inhibition of Neutral endopeptidase by using GAAP as substrate.
Settings: not given
An outline of the steps: (§1)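 Enzyme source was rat kidney cortex membranes (male Sprague-Dawley), 4.0 μg protein, plus 2.5 μg aminopeptidase M, in 50 mM Tris-HCl pH 7.4. Preincubated with inhibitor 10 min at 25 °C, then GAAP added (final 500 μM) for 25 min at 25 °C. Stopped with fast garnet, colour developed 30 min, OD read at 540 nm. Run in duplicate.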
One may read the IC50 as the point on the concentration scale where inhibition reaches its midpoint. In turn, `O=C(O)CCNC(=O)[C@H](Cc1ccccc1)C[C@@H](Cc1ccccc1)C(=O)O` yielded an IC50 of 1200 nM.
Regarding `O=C(O)CCNC(=O)[C@@H](CCC(=O)O)Cc1ccc(-c2ccccc2)cc1`, the IC50 is 155 nM.

In another assay the target is T2, Neprilysin (Rattus norvegicus) (UniProt P07861).
T2 sequence (whole entry): T1 sequence (P07861 whole entry)
Briefly: The compound was tested in vitro for inhibition of Neutral endopeptidase by using GAAP as substrate. Conditions: concentration not given here. In a few lines: as §1
Broadly, the inhibition is the share of the control response that was lost under treatment. Lower therefore signals a weak effect. On to `O=C(O)CCNC(=O)C(Cc1ccc(-c2nccs2)cc1)CC(Cc1ccc(-c2nccs2)cc1)C(=O)O` (stereo not drawn), for which the inhibition came to 43%.
In turn, `O=C(O)C1CCC(NC(=O)C(Cc2ccccc2)CC(Cc2ccccc2)C(=O)O)CC1` (stereo not drawn) gave an inhibition of 52%.

A further assay deals with T1, Neprilysin. Briefly: The compound was tested in vitro for inhibition of Neutral endopeptidase by using ANF(atrial natriuretic factor) as substrate.
Settings: not given
An outline of the steps: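 NEP (5.0 μg) preincubated 10 min with inhibitor in 50 mM Tris-HCl pH 7.4. Reaction started with r-ANF (final 20 μM) and run 10 min at 37 °C, then stopped with 0.6% TFA. Substrate loss measured by 3 min isocratic RP-HPLC on a C4 cartridge. Run in duplicate.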
On to `O=C(O)CCNC(=O)[C@H](Cc1ccc(-c2ccccc2)cc1)NCP(=O)(O)O`, for which the half-maximal inhibitory concentration (IC50) came out at 2 nM.

A further assay concerns the target T1, Neprilysin. Briefly: In vitro inhibition of rat neutral endopeptidase by using GAAP as substrate.
Settings: not given
An outline of the steps:
as §1
Consider `CCCC[C@H](C[C@@H](Cc1ccc(-c2ccccc2)cc1)C(=O)NCCC(=O)O)C(=O)O`, for which half-maximal inhibition (IC50) required 66 nM.
In turn, `O=C(O)CCNC(=O)C(Cc1ccc(-c2nccs2)cc1)CC(Cc1ccc(-c2nccs2)cc1)C(=O)O` (stereo not drawn) registered a concentration for half-maximal inhibition (IC50) of more than 1000 nM.
As to `O=C(O)CCNC(=O)[C@H](Cc1ccc(-c2ccccc2)cc1)C[C@@H](Cc1ccc(-c2nccs2)cc1)C(=O)O`, the midpoint of inhibition, the IC50, lay at 19 nM.
For `O=C(O)CCNC(=O)C(Cc1ccccc1)CC(Cc1ccccc1)C(=O)O` (stereo not drawn), the IC50 came to 1200 nM.
Molecule `O=C(O)CCC(=O)N[C@H](Cc1ccccc1)C[C@@H](Cc1ccccc1)C(=O)O` came in with an IC50 of 4000 nM.
`COc1ccc(C[C@H](C[C@@H](Cc2ccc(-c3ccccc3)cc2)C(=O)NCC(O)C(=O)O)C(=O)O)cc1OC` (stereo partly drawn) came in with a 50% inhibitory concentration (IC50) of 11 nM.
Molecule `O=C(O)CCNC(=O)C(Cc1ccc(Oc2ccccc2)cc1)CC(Cc1ccc(Oc2ccccc2)cc1)C(=O)O` (stereo not drawn) displayed a half-inhibitory concentration (IC50) of 203 nM.
Take `O=C(O)C1CCC(NC(=O)C(Cc2ccc(-n3cccc3)cc2)CC(Cc2ccc(-n3cccc3)cc2)C(=O)O)CC1` (stereo not drawn): the concentration for half-maximal inhibition (IC50) is 515 nM.
As for `O=C(O)CCNC(=O)[C@@H](CCC(=O)O)Cc1ccc(-c2ccccc2)cc1`, the half-maximal inhibitory concentration (IC50) turned out to be 155 nM.
`Cc1ccc([C@H](C[C@@H](Cc2ccc(-c3ccccc3)cc2)C(=O)NCCC(=O)O)C(=O)O)cc1` gave an IC50 of 54 nM.
For `O=C(O)CCNC(=O)[C@H](Cc1ccc(-c2ccccc2)cc1)C[C@@H](Oc1ccccc1)C(=O)O` (stereo in doubt; 8f), the 50% inhibitory concentration (IC50) is more than 1000 nM.
`CO[C@H](C[C@@H](Cc1ccc(-c2ccccc2)cc1)C(=O)NCCC(=O)O)C(=O)O` (stereo in doubt; 8g) returned a 50% inhibitory concentration (IC50) of 42 nM.
Turning to `CO[C@H](C[C@@H](Cc1ccc(-c2ccccc2)cc1)C(=O)NCCC(=O)O)C(=O)O` (stereo in doubt; 8h), the 50% inhibitory concentration (IC50) was more than 1000 nM.
With `COCC[C@H](C[C@@H](Cc1ccc(-c2ccccc2)cc1)C(=O)NCCC(=O)O)C(=O)O`, inhibition was half-maximal at 46 nM (IC50).
For `COc1ccc(C[C@H](C[C@@H](Cc2ccc(-c3ccccc3)cc2)C(=O)NCCC(=O)O)C(=O)O)cc1OC`, it took 54 nM to reach half-maximal inhibition (IC50).
On the same count and under the same terms, next, `C[C@H](C[C@@H](Cc1ccc(-c2ccccc2)cc1)NC(=O)CC(=O)O)C(=O)O`: 92 nM; `C[C@H](C[C@@H](Cc1ccc(-c2ccccc2)cc1)C(=O)NCCC(=O)O)C(=O)O`: 41 nM.
In turn, `CC(C)c1ccc(CC(CC(Cc2ccc(C(C)C)cc2)C(=O)NCCC(=O)O)C(=O)O)cc1` (stereo not drawn) showed a concentration for half-maximal inhibition (IC50) of 489 nM.
The same measure, in the same setting: the figure for `O=C(O)CCNC(=O)C(Cc1ccc(-c2ccccc2)cc1)CC(Cc1ccc(-c2ccccc2)cc1)C(=O)O` (stereo not drawn) is 49 nM.
Same read-out and setting: next, `C[C@H](C[C@@H](Cc1ccc(-c2ccccc2)cc1)NC(=O)CCCC(=O)O)C(=O)O`: 90 nM; `CO[C@H](C[C@@H](Cc1ccc(-c2ccccc2)cc1)NC(=O)CCCC(=O)O)C(=O)O`: 49 nM; `C[C@H](C[C@@H](Cc1ccc(-c2ccccc2)cc1)NC(=O)CCCCC(=O)O)C(=O)O`: 324 nM.
For the molecule `O=C(O)CCNC(=O)[C@H](Cc1ccc(-c2ccccc2)cc1)C[C@@H](Oc1ccccc1)C(=O)O` (stereo in doubt; 8e), the 50% inhibitory concentration (IC50) stood at 44 nM.
The same measure, in the same setting: next, `O=C(O)CCNC(=O)C(Cc1ccc(-n2cccc2)cc1)CC(Cc1ccc(-n2cccc2)cc1)C(=O)O` (stereo not drawn): 36 nM; `CCCC[C@H](C[C@@H](Cc1ccc(-c2ccccc2)cc1)C(=O)NCC(O)C(=O)O)C(=O)O` (stereo partly drawn): 21 nM.

A further assay concerns the target T1, Neprilysin. Briefly: The compound was tested in vitro for inhibition of Neutral endopeptidase by using Leu enkephalin as substrate.
Settings: not given
An outline of the steps: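 NEP (30 ng) preincubated 10 min with inhibitor in 50 mM Tris-HCl pH 7.4. Substrate disappearance followed by 6 min isocratic RP-HPLC on a C4 column. Duplicates.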
`O=C(O)CCNC(=O)[C@H](Cc1ccccc1)C[C@@H](Cc1ccccc1)C(=O)O` yielded an IC50 of 9 nM.
In turn, `O=C(O)CCNC(=O)[C@@H](CCC(=O)O)Cc1ccc(-c2ccccc2)cc1` had an IC50 of 0.7 nM.
Turning to `O=C(O)CCNC(=O)[C@H](Cc1ccc(-c2ccccc2)cc1)NCP(=O)(O)O`, the 50% inhibitory concentration (IC50) is 0.81 nM.

The values above are taken from ChEMBL document CHEMBL1128359, “Dicarboxylic acid dipeptide neutral endopeptidase inhibitors” (J Med Chem, 1995).
